Screening data from PubChem BioAssay.
Sampled rows, rich in hits. Any-hit rate of the full collection: about 1.8%.
eLon inh – E. coli protease La inhibition. inhibition, % at 7.94 µM. AID 602123. P0A9M0. 360,000 compounds, 0.42% hits. purified E. coli Lon protease, fluorescence polarization; in the data active means inhibition above about 13%, passing the limit was not always enough
hiPSC survival – increases survival of single human iPS cells; hiPSC single-cell survival, ATPlite luminescence; 100% = ROCK inhibitor wells, 0% = DMSO; survival enhancement, % at 20 µM; 360,000 compounds, 0.044% hits; in the data active means survival enhancement above about 18%;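 further: cells exposed to compounds for 16 hours before the ATP read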
PREPL inh – inhibits the human prolyl oligopeptidase-like enzyme; inhibition, % at 5.96 µM; 320,000 compounds, 0.68% hits; recombinant PREPL, fluorescence polarization activity-based probe; AID 2751; Q4J6C6
Target sequence (Q4J6C6 whole entry, looked up): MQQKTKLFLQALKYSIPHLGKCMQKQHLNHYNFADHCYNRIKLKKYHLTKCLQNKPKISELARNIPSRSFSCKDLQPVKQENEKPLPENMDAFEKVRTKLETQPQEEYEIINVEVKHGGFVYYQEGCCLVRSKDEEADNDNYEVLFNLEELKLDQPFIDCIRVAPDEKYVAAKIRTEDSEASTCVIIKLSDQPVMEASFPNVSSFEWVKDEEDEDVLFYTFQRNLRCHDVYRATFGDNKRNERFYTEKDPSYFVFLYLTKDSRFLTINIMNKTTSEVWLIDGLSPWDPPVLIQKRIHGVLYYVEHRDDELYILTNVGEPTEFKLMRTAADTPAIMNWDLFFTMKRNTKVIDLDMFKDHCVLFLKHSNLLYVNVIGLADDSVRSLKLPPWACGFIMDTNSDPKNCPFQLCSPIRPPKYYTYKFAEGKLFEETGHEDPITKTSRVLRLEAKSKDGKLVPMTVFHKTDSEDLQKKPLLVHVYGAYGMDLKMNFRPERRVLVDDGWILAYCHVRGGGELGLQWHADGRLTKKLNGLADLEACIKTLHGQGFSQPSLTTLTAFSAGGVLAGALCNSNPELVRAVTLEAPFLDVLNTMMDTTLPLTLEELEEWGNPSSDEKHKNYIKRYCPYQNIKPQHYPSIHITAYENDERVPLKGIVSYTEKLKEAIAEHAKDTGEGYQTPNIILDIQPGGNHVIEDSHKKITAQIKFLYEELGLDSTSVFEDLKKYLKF
TbMetRS inhib – Trypanosoma brucei MetRS inhibition | purified T. brucei MetRS, ATP depletion, Kinase-Glo luminescence | AID 624268 | inhibition, % at 11.9 µM | 360,000 compounds, 0.4% hits;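 active means inhibition above a per-plate cutoff of the control wells' mean inhibition plus 3 SD, cut at about 5.5% in these data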
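assay system = parasite MetRS enzyme | timing = 15 min preincubation, 2 h reaction, all 25 °C | evaluation = percent inhibition relative to median high and low control wells | medium = HEPES buffer containing pyrophosphatase, BSA, spermine, DTT | compound = single dose, 11.9 µM final nominal, 0.9% final DMSO | detection = Kinase-Glo luminescence, ATP depletion format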
MT1-MMP act inh – MT1-MMP (human) activation inhibition; P50281; HT1080 RFP-PRO-GFP cells, GFP/RFP ratio fluorescence, overnight; percent of plate control window, DMSO zero; GFP/RFP ratio change, % at 20 µM; 360,000 compounds, 0.061% hits; AID 651647;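 active means GFP/RFP ratio change of at least 30% with cell ATP level not reduced by more than half and red fluorescence within 50% of control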
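Assay system: HT1080 RFP-PRO-GFP cells | Dosing: 20 µM single dose, 1% DMSO | Incubation: Cells overnight before dosing, compound overnight, 37 °C, 5% CO2 | Evaluation: GFP/RFP fluorescence ratio | Control set: DMSO-only wells and HT1080 RFP-L50D-GFP cell wells as references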
SKN-1 block – C. elegans SKN-1 inhibition; inhibition, % at 21.8 µM; C. elegans VP596 Pgst-4::GFP/RFP ratio, acrylamide-induced, 24 h; 360,000 compounds, 0.49% hits; AID 624304;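 active means interference check ratio from 0.5 to 1.5 plus GFP to RFP signal ratio inhibition reaching or exceeding a fixed threshold, cut at about 30% in these data, passing the limit was not always enough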
PREPL confirm – confirmation of human PREPL enzyme inhibitors; 2,000 compounds, 67% hits; shares compounds with PREPL inh; inhibition, % at 5.96 µM; AID 2803; recombinant PREPL, fluorescence polarization activity probe
E coli Lon conf – E. coli Lon inhibition confirmation; inhibition, % at 7.94 µM; 1,400 compounds, 31% hits; shares compounds with eLon inh; AID 602230; purified E. coli Lon, fluorescence polarization; in the data active means inhibition above about 16%
Tb MetRS conf – confirmation of Trypanosoma brucei MetRS inhibitors | T. brucei MetRS enzyme, luminescence (ATP depletion) | 1,400 compounds, 93% hits | shares compounds with TbMetRS inhib | inhibition, % at 11.9 µM; in the data active means inhibition above about 7%
Jurkat tox – counter-screen for T. brucei MetRS inhibitors: Jurkat cell cytotoxicity | AID 624413 | inhibition, % at 8.3 µM | shares compounds with TbMetRS inhib | Jurkat cells viability, ATP luminescence | 1,400 compounds, 12% hits; in the data active means inhibition above about 15%
TbMetRS FP orth – T. brucei MetRS inhibition, orthogonal assay; inhibition, % at 11.9 µM; purified T. brucei MetRS, fluorescence polarization; shares compounds with TbMetRS inhib; 1,400 compounds, 44% hits; in the data active means inhibition above about 17%
MT1-MMP act val – validation of inhibitors of human MT1-MMP activation. shares compounds with MT1-MMP act inh. HT1080 RFP-PRO-GFP cells, GFP and RFP fluorescence ratio, overnight. inhibition, % at 20 µM. 200 compounds, 10% hits. AID 652235;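 active means inhibition of at least 50% in the primary cell screen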
Large screens that a line does not name were inactive (follow-up assays come after a bar, where shown). Unless noted, no stated cut-off is given here; in the data, active means inhibition above about 43%; inactive means the rest.

NS(=O)(=O)c1ccc(NS(=O)(=O)c2ccc(C3CNC(=O)C3)cc2)cc1 (centres undefined)	eLon inh 19 | E coli Lon conf inactive
Cc1ccc(C=Nc2cccnc2N)cc1	eLon inh active | E coli Lon conf inactive
COc1ccc(C(=O)Nc2nc(OCC(F)(F)F)cnc2/C=C\c2ccccc2)c(OC)c1	none (no result: PREPL inh)
Cn1c(=O)c(NCCO)c2c3c(cccc31)C(=O)c1ccccc1-2	eLon inh active, PREPL inh 90 | PREPL confirm 103 | E coli Lon conf active
CCC(=O)N(CCc1ccc(OC)c(OC)c1)Cc1cc2ccc(C)cc2n2nnnc12	eLon inh 15.7 | E coli Lon conf inactive
CN1C(=O)N(C)c2ccc(C=O)c3cccc1c23	eLon inh 15.7 | E coli Lon conf inactive
CCCCC1OC2(C)OC(=N)C1(C#N)C(C#N)(C#N)C2c1ccccc1 (centres undefined)	eLon inh 29, SKN-1 block 44 | E coli Lon conf inactive
COc1ccc(CC2(CO)CCN(CC3=Cc4cc(Cl)ccc4OC3)CC2)cc1	none
Nc1ccc2c(c1)C(=O)C(=O)c1ccccc1-2	PREPL inh 61, TbMetRS inhib 22 | PREPL confirm 53 | Tb MetRS conf 15 | Jurkat tox 97 | TbMetRS FP orth inactive
O=C(CCCOc1ccc(Cl)cc1Cl)Nc1ncccn1	none
COc1cc(CNCc2ccccn2)ccc1OCC(N)=O	none
COc1ccc(Cl)cc1S(=O)(=O)n1ccnc1C(C)C	eLon inh 17 | E coli Lon conf inactive
COc1ccc(C(NC(=O)CNC(C)=O)C(=O)Nc2ccc3c(c2)OCCO3)cc1 (centres undefined)	eLon inh 13.7 | E coli Lon conf inactive
O=C(COc1ncnc2ccc(Br)cc12)NCc1ccc2c(c1)OCO2	none
Cc1ccc(-c2ccccc2NC(=O)CS(=O)CC(=O)Nc2ccc(C)c(Cl)c2)o1 (centres undefined)	eLon inh 114, PREPL inh 60 | PREPL confirm inactive | E coli Lon conf 16
O=C(CCC(=O)OCC(=O)c1cccc([N+](=O)[O-])c1)Nc1cccc(Cl)c1Cl	none
Cc1ccc(-c2nnn(CC(=O)NCC3CC3)n2)o1	none
Cc1cc(NC(=O)c2coc(=O)c(Br)c2)ccc1C(C)C	eLon inh 24.3 | E coli Lon conf 18.9
CCN(C(=O)COC(=O)C(c1ccccc1)c1ccccc1)c1c(N)n(Cc2ccccc2)c(=O)[nH]c1=O	eLon inh 24.8 (no result: PREPL inh) | E coli Lon conf inactive
CCOC(=O)CC(NC(=O)Cc1cccs1)c1ccccc1Cl (centres undefined)	none
COc1ccc(/C=C(/NC(=O)c2ccccc2)c2nc3ccccc3[nH]2)cc1OC	none
Cc1ccc2[nH]c3c(c2c1)CCc1cn[nH]c1-3	PREPL inh 47, TbMetRS inhib 22 | PREPL confirm inactive | Tb MetRS conf 12 | Jurkat tox inactive | TbMetRS FP orth 47
O=C(NCc1ccccn1)Nc1cccc(Cl)c1Cl	none
Oc1cccc(Nc2nc(O)c(/C=C3\C=Nc4ccccc43)s2)c1	PREPL inh 53, TbMetRS inhib 17 | PREPL confirm 52 | Tb MetRS conf 21 | Jurkat tox inactive | TbMetRS FP orth 28
O=C(COC(=O)C1=Cc2ccccc2OC1)NCc1ccc(F)cc1	eLon inh 31.4 (no result: PREPL inh) | E coli Lon conf inactive
CCCCOc1ccc(NC2=NC3(CCCC3)N=C(N)N2)cc1	none
Clc1ccccc1Nc1nc(NCc2ccccc2)nc2ccsc12	none (no result: PREPL inh)
CCOCC(=O)Nc1ccccc1C(=O)N1CCOCC1	none
O=C1CC(=O)CC(c2ccccc2Cl)C1	eLon inh 30 | E coli Lon conf inactive
CC(=O)Nc1cccc(OCc2cccc([N+](=O)[O-])c2)c1	none (no result: PREPL inh)
CCCc1nn(C)c(C(=O)Nc2cccc(Cl)c2)c1Cl	eLon inh 30 | E coli Lon conf inactive
COc1ccc(Oc2nc(C)nc3c2oc2ccccc23)cc1	none
CC(=O)c1ccc(S(=O)(=O)NCCc2cn3ccc(C)cc3n2)cc1	none
O=C(CSc1nnc(Cc2cc(=O)[nH]c(=O)[nH]2)n1-c1ccccc1)NCC1CCCO1 (centres undefined)	none
Cc1cc(C(=O)COc2cccc3cccnc23)c(C)n1C	eLon inh 71, PREPL inh 65 | PREPL confirm inactive | E coli Lon conf inactive
O=C1CN(S(=O)(=O)c2cccc(Cl)c2Cl)CCN1	eLon inh 44 (no result: PREPL inh) | E coli Lon conf inactive
C=C1N(C)c2cc([N+](=O)[O-])c(N)cc2C1(C)C	PREPL inh 85, MT1-MMP act inh 36 | PREPL confirm 44 | MT1-MMP act val inactive
CCOC(=O)c1cn(-c2ccccc2)nc1-c1cccnc1	none
CC(C)c1nnc(N2C(=O)C(O)=C(C(=O)c3cccs3)C2c2ccccc2)s1 (centres undefined)	eLon inh 34 (no result: PREPL inh) | E coli Lon conf 80
Cn1c(CNC(=O)Nc2cccc(Cl)c2)nnc1SCc1ccccc1	eLon inh 14.5 | E coli Lon conf inactive
Cc1ccc(SCCC(=O)Nc2ccccc2C(=O)NC(C)C)cc1	eLon inh 69.0 | E coli Lon conf inactive
COc1ccccc1CCNC(=O)C(=O)NCC1OCCN1S(=O)(=O)c1ccc(Cl)cc1 (centres undefined)	eLon inh 16 | E coli Lon conf inactive
NC(=S)NN=C1c2cc(OCCN3CCOCC3)ccc2-c2ccc(OCCN3CCOCC3)cc21	none
CCC(c1nc2ccccc2[nH]1)N(C(=O)C1=NNC(=O)CC1)c1ccccc1 (centres undefined)	none (no result: PREPL inh)
